# Source: ChEMBL document CHEMBL1833861 (J Med Chem, 2011)
# Activity calls are given as the source filed them. The rule behind the calls is not given here.
# Columns and labels:
# [1] = molecular target: T1, Neuronal acetylcholine receptor; alpha4/beta2 (Homo sapiens, UniProt P17787+P43681); assay: Agonist activity at human alpha4beta2 nAChR expressed in human SH-EP1 cells assessed as increase of carbamylcholine-induced 86Rb+ ion efflux by liquid scintillation counting relative to carbamylcholine; type: functional, cell-based
# T1 sequence (P17787 whole entry): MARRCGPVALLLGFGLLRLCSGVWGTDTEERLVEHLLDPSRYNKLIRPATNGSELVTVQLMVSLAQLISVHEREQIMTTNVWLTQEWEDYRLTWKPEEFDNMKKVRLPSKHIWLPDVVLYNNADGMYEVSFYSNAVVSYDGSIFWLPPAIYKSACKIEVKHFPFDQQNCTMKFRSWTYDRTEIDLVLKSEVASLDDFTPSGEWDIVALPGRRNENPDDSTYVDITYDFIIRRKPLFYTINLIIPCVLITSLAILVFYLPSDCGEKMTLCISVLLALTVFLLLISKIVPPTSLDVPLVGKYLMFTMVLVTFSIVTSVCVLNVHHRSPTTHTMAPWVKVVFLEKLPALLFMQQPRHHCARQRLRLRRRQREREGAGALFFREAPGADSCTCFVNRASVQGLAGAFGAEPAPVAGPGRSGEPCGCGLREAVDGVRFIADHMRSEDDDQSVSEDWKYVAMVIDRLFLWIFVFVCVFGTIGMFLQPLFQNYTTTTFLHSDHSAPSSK
# T1 sequence (P43681 whole entry): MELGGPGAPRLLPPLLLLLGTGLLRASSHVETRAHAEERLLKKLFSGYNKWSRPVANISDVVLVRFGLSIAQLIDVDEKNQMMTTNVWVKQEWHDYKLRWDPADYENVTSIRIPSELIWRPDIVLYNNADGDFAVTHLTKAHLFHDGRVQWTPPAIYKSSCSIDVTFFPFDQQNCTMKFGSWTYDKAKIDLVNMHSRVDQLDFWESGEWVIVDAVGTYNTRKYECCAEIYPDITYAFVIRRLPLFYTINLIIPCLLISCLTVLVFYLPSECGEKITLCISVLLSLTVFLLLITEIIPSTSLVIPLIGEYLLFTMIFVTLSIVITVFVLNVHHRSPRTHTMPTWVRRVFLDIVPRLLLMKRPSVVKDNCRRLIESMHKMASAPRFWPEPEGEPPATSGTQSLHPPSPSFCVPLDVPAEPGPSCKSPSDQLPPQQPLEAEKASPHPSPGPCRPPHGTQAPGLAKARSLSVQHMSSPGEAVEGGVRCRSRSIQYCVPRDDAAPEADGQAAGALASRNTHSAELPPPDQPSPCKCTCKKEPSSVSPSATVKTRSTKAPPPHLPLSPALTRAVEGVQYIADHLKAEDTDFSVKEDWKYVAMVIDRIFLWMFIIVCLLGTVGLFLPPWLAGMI
# [2] = molecular target: T1, Neuronal acetylcholine receptor; alpha4/beta2; assay: Agonist activity at human alpha4beta2 nAChR expressed in human SH-EP1 cells assessed as increase of carbamylcholine-induced 86Rb+ ion efflux by liquid scintillation counting; type: functional, cell-based
# [3] = organism: Rattus norvegicus; assay: Selectivity ratio of Ki for rat alpha4beta2 nAChR over Ki for rat alpha3beta4 nAChR
# [4] = molecular target: Neuronal acetylcholine receptor; alpha4/beta4 (Rattus norvegicus, UniProt P09483+P12392); assay: Displacement of [3H]epibatidine from rat alpha4beta4 nAChR receptor; type: protein-complex assay
# Sequence of Neuronal acetylcholine receptor; alpha4/beta4 (P09483 whole entry): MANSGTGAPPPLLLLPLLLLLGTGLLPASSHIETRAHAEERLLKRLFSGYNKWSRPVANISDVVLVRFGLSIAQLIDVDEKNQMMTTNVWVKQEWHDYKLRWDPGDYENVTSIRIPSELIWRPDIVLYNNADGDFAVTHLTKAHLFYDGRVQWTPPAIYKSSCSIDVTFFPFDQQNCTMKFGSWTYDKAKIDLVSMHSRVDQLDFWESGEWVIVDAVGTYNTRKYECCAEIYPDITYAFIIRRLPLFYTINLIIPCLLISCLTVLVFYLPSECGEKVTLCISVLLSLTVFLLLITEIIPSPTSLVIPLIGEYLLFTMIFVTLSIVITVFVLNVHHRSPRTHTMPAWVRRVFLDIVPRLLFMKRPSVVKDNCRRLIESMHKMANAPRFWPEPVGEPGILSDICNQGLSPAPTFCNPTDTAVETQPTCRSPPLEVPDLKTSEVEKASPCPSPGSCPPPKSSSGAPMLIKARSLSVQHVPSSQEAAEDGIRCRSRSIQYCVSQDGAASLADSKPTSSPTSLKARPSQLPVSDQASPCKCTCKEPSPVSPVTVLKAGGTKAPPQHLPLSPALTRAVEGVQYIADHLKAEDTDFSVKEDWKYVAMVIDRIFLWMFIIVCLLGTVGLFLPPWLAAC
# Sequence of Neuronal acetylcholine receptor; alpha4/beta4 (P12392 whole entry): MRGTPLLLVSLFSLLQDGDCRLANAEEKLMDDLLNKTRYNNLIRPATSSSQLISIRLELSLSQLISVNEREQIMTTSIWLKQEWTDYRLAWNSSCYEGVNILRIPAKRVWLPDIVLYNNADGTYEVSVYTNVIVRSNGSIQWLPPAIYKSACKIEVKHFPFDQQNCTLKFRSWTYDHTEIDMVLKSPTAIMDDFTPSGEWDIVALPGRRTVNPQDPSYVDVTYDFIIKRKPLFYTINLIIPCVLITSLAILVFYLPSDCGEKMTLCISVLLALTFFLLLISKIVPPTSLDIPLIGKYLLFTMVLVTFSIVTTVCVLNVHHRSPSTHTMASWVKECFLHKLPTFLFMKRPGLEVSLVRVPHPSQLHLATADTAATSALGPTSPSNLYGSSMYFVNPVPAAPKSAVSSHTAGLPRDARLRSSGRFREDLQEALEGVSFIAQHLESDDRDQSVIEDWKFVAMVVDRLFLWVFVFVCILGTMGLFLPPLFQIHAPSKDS
# [5] = molecular target: T2, Neuronal acetylcholine receptor; alpha4/beta2 (Rattus norvegicus, UniProt P09483+P12390); assay: Displacement of [3H]epibatidine from rat alpha4beta2 nAChR receptor; type: protein-complex assay
# T2 sequence (P09483 whole entry): as the sequence (P09483 whole entry) above
# T2 sequence (P12390 whole entry): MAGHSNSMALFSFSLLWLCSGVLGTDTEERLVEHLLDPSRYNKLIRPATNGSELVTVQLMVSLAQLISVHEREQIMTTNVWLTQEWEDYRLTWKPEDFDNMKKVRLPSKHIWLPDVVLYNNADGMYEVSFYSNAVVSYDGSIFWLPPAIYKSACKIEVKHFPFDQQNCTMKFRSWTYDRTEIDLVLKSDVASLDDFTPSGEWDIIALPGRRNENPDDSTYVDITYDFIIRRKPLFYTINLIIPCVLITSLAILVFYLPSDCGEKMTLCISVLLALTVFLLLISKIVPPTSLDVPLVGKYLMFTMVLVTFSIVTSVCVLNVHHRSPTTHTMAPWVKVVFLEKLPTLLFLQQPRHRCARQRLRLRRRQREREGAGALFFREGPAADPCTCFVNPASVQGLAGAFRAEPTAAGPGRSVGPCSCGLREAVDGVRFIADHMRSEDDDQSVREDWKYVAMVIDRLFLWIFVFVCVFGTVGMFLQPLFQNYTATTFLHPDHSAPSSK
# [6] = molecular target: Neuronal acetylcholine receptor; alpha3/beta4 (Rattus norvegicus, UniProt P04757+P12392); assay: Displacement of [3H]epibatidine from rat alpha3beta4 nAChR receptor; type: protein-complex assay
# Sequence of Neuronal acetylcholine receptor; alpha3/beta4 (P04757 whole entry): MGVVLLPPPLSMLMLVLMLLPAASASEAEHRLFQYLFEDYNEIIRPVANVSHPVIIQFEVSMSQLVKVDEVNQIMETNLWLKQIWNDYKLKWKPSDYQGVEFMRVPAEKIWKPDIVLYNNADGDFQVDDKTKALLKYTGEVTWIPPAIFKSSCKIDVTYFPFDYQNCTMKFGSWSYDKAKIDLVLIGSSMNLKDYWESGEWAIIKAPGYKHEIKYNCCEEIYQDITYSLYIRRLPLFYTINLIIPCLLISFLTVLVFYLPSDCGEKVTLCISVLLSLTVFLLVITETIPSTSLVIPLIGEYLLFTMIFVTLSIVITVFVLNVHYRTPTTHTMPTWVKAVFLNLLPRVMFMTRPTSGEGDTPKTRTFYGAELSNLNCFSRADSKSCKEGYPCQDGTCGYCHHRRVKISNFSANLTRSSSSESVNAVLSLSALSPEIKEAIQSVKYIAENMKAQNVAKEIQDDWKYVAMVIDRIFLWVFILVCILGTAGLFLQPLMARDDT
# Sequence of Neuronal acetylcholine receptor; alpha3/beta4 (P12392 whole entry): as the sequence (P12392 whole entry) above
# [7] = molecular target: Neuronal acetylcholine receptor; alpha2/beta4 (Rattus norvegicus, UniProt P12389+P12392); assay: Displacement of [3H]epibatidine from rat alpha2beta4 receptor; type: protein-complex assay
# Sequence of Neuronal acetylcholine receptor; alpha2/beta4 (P12389 whole entry): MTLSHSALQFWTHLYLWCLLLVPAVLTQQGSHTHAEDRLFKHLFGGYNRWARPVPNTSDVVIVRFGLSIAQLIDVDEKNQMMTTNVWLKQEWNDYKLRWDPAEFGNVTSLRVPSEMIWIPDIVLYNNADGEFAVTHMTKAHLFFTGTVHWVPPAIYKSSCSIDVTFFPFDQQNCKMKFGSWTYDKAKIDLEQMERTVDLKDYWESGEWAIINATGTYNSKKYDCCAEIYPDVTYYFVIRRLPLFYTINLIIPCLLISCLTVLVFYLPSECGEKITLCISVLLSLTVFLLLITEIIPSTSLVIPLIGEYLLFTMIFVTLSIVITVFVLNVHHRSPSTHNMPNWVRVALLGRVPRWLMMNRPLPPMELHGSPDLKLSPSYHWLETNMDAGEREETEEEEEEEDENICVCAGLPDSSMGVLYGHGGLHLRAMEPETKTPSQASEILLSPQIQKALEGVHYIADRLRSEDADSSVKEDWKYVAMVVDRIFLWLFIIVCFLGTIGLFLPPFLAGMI
# Sequence of Neuronal acetylcholine receptor; alpha2/beta4 (P12392 whole entry): as the sequence (P12392 whole entry) above
# [8] = molecular target: Neuronal acetylcholine receptor; alpha3/beta2 (Rattus norvegicus, UniProt P04757+P12390); assay: Displacement of [3H]epibatidine from rat alpha3beta2 receptor; type: protein-complex assay
# Sequence of Neuronal acetylcholine receptor; alpha3/beta2 (P04757 whole entry): as the sequence (P04757 whole entry) above
# Sequence of Neuronal acetylcholine receptor; alpha3/beta2 (P12390 whole entry): as the sequence (P12390 whole entry) above
# [9] = molecular target: Neuronal acetylcholine receptor; alpha2/beta2 (Rattus norvegicus, UniProt P12389+P12390); assay: Displacement of [3H]epibatidine from rat alpha2beta2 receptor; type: protein-complex assay
# Sequence of Neuronal acetylcholine receptor; alpha2/beta2 (P12389 whole entry): as the sequence (P12389 whole entry) above
# Sequence of Neuronal acetylcholine receptor; alpha2/beta2 (P12390 whole entry): as the sequence (P12390 whole entry) above
# [10] = molecular target: T1, Neuronal acetylcholine receptor; alpha4/beta2; assay: Antagonist activity at human alpha4beta2 nAChR expressed in SH-EP1 cells assessed as inhibition of carbamylcholine-induced 86Rb+ ion efflux by liquid scintillation counting; type: functional, cell-based
# [11] = molecular target: T1, Neuronal acetylcholine receptor; alpha4/beta2; assay: Antagonist activity at human alpha4beta2 nAChR expressed in SH-EP1 cells assessed as inhibition of carbamylcholine-induced 86Rb+ ion efflux by liquid scintillation counting relative to mecamylamine; type: functional, cell-based
# [12] = test system: Mus musculus; assay: Antidepressant activity in BALB/cJ mouse assessed as decrease in immobility time at 30 mg/kg, ip after 30 mins by forced swim test; type: functional, organism-based; design: dose 30 mg/kg
# Method in brief: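 Male BALB/cJ mice, 8–10 weeks old; compound in injectable water given ip at 10 mL/kg. Sertraline (10 or 20 mg/kg) served as positive control. 30 min post-dose, each mouse placed in a glass cylinder with 12 cm of 23 ± 1 °C water; immobility (floating) timed over a 6 min trial. n = 10/group; ANOVA with post hoc test.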
# [13] = molecular target: T2, Neuronal acetylcholine receptor; alpha4/beta2; assay: Displacement of [3H]epibatidine from rat alpha4beta2 receptor expressed in HEK cells; type: cell-based, HEK293
# Method in brief: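 Competition binding of [3H]epibatidine to membrane fractions from HEK cells stably transfected with rat α4 and β2 subunits; Ki values for blockade of specific binding.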
structure (smiles),measurement,setting,value
OCc1cc(-c2cncc(OC[C@@H]3CCN3)c2)on1,Efficacy,[1],13%
same,EC50,[2],25 nM
same,Ratio Ki,[3],20000
same,Ki,[4],81 nM
same,Ki,[5],0.31 nM
same,Ki,[6],6660 nM
same,Ki,[7],310 nM
same,Ki,[8],2.9 nM
same,Ki,[9],0.32 nM
same,IC50,[10],16 nM
same,Efficacy,[11],66%
same,Activity,[12],Active
same,Ki,[13],0.31 nM
